Laboratory results reported in ChEMBL document CHEMBL4373698, “Biosynthesis of Nonimmunosuppressive FK506 Analogues with Antifungal Activity” (J Nat Prod, 2019).
Converted amounts (≈) assume the structure as drawn. The source made the active and inactive calls. The rule behind the calls is not given here.

Legend:
Aspergillus fumigatus [1] = experiment: Antifungal activity against Aspergillus fumigatus Af293 after 48 hrs by EUCAST-based microdilution assay; format: functional, organism-based; conditions: Af293, 48 h
How it was run: (§1)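 Af293 conidia at 10^5/mL in RPMI (8.4 g/L RPMI1640, 34.5 g/L MOPS, 20 g/L dextrose, pH 7) per EUCAST broth microdilution; 2-fold serial dilutions from 10 μg/mL; 35 °C, 48 h; OD600 read. % growth versus no-inhibitor wells after medium-only background subtraction; IC50 derived from growth curves.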

Cryptococcus neoformans [2] = experiment: Antifungal activity against Cryptococcus neoformans harboring frr1 deletion mutant at 30 ug/ml; format: functional, organism-based
Cryptococcus neoformans [3] = experiment: Synergistic antifungal activity against Cryptococcus neoformans H99 in presence of 1.25 ug/ml fluconazole after 48 hrs by checker board assay; format: functional, organism-based; conditions: var grubii H99 
[4] = Immunosuppressive activity against […] mouse CD4-positive T cell cells assessed as inhibition of CD3/CD28-induced cell proliferation after 72 hrs by FACS analysis
How it was run: (§2)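 Spleen cells from 6–8-week B6J mice, red cells lysed; CD4+ T cells labelled with CellTrace Violet at isolation. Stimulated with anti-CD3/CD28 beads with compound for 72 h; stained for CD4 and CD44 plus near-IR live/dead dye; proliferation read by flow cytometry; IC50 from curves.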

Cryptococcus neoformans [5] = experiment: Synergistic antifungal activity against Cryptococcus neoformans H99 assessed as FIC index in presence of fluconazole after 48 hrs by checker board assay; format: functional, var grubii H99
How it was run: (§3)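 Checkerboard with fluconazole: H99 grown overnight in YPD at 30 °C, seeded at OD600 0.01 in RPMI 1640 per EUCAST. Test agent 2-fold serially diluted. FIC index calculated per strain; ≤0.5 synergy, >0.5–1.0 additive, >1.0–2.0 no interaction, >2.0 antagonism.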

Candida albicans [6] = experiment: Antifungal activity against Candida albicans SC5314 after 24 hrs by XTT assay; format: functional, organism-based; conditions: SC5314, 24 h
How it was run: (§4)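 SC5314 grown in YPD at 30 °C for 16 h, washed twice and resuspended in PBS. Seeded at 1.25 × 10^5 cells per well in 100% FBS with 2-fold dilutions from 10 μg/mL; 37 °C, 24 h. XTT (500 μg/mL in PBS, menadione final 10 μM) added, 2 h at 37 °C in the dark; OD490 read; IC50.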

Cryptococcus neoformans [7] = experiment: Antifungal activity against Cryptococcus neoformans H99 after 48 hrs by EUCAST-based microdilution assay; format: functional, organism-based; conditions: var grubii H99 
How it was run: (§5)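 H99 grown in YPD at 30 °C for 20 h, then seeded at OD600 0.01 in RPMI-MOPS-dextrose pH 7 (EUCAST microdilution). Analogues added as 2-fold dilutions from 10 μg/mL; 37 °C, 48 h; OD600 read. Growth expressed relative to no-inhibitor wells after background subtraction; IC50 calculated.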

Aspergillus fumigatus [8] = experiment: Antifungal activity against Aspergillus fumigatus Af293; format: functional, organism-based; how it was run: as §1
[9] = Immunosuppressive activity against […] mouse CD4-positive T cells assessed as inhibition of CD3/CD28-induced cell proliferation; how it was run: as §2
Cryptococcus neoformans [10] = experiment: Antifungal activity against Cryptococcus neoformans H99; format: functional, organism-based; conditions: var grubii H99; how it was run: as §5
Candida albicans [11] = experiment: Antifungal activity against Candida albicans SC5314; format: functional, organism-based; how it was run: as §4
Cryptococcus neoformans [12] = experiment: Synergistic antifungal activity against Cryptococcus neoformans H99 assessed as FIC index in presence of fluconazole; format: functional, var grubii H99; how it was run: as §3
Cryptococcus neoformans [13] = experiment: Synergistic antifungal activity against Cryptococcus neoformans H99 in presence of 2.5 ug/ml fluconazole after 48 hrs by checker board assay; format: functional, organism-based; conditions: var grubii H99 

SMILES	IC50 (Aspergillus fumigatus [1])	IC50 [4]	IC50 (Candida albicans [6])	IC50 (Cryptococcus neoformans [7])	other results
CC[C@@H]1/C=C(\C)C[C@H](C)C[C@H](OC)[C@H]2O[C@@](O)(CC(=O)N3CCCC[C@H]3C(=O)O[C@H](/C(C)=C/[C@@H]3CC[C@@H](O)[C@H](O)C3)[C@H](C)[C@@H](O)CC1=O)[C@H](C)C[C@@H]2OC	307 µg/mL (≈ 402 µM)	0.258 µg/mL (≈ 0.338 µM)	2.85 µg/mL (≈ 3.73 µM)	3.3 µg/mL (≈ 4.32 µM)	Activity (Cryptococcus neoformans [2]): inactive; IC50 (Cryptococcus neoformans [3]): 0.0625 µg/mL; fractional inhibitory concentration index (FICI) (Cryptococcus neoformans [5]): 0.19
C=CC[C@@H]1/C=C(\C)C[C@H](C)C[C@H](OC)[C@H]2O[C@@](O)(C(=O)C(=O)N3CCCC[C@H]3C(=O)O[C@H](/C(C)=C/[C@@H]3CC[C@@H](O)[C@H](OC)C3)[C@H](C)[C@@H](O)CC1=O)[C@H](C)C[C@@H]2OC [TACROLIMUS ANHYDROUS]	–	–	–	–	IC50 (Aspergillus fumigatus [8]): 0.015 µg/mL (≈ 0.0187 µM); IC50 [9]: 0.027 ng/mL (≈ 3.36e-05 µM); IC50 (Cryptococcus neoformans [10]): 0.001 µg/mL (≈ 0.00124 µM); IC50 (Candida albicans [11]): 0.005 µg/mL (≈ 0.00622 µM); fractional inhibitory concentration index (FICI) (Cryptococcus neoformans [12]): 0.38
CO[C@H]1C[C@@H](C)C/C(C)=C/[C@@H](C)C(=O)C[C@H](O)[C@@H](C)[C@@H](/C(C)=C/[C@@H]2CC[C@@H](O)[C@H](O)C2)OC(=O)[C@@H]2CCCCN2C(=O)C[C@]2(O)O[C@H]1[C@@H](OC)C[C@H]2C	> 50 µg/mL	3.38 µg/mL (≈ 4.5 µM)	837 µg/mL (≈ 1120 µM)	54.5 µg/mL (≈ 72.7 µM)	–
CCC[C@@H]1/C=C(\C)C[C@H](C)C[C@H](OC)[C@H]2O[C@@](O)(CC(=O)N3CCCC[C@H]3C(=O)O[C@H](/C(C)=C/[C@@H]3CC[C@@H](O)[C@H](O)C3)[C@H](C)[C@@H](O)CC1=O)[C@H](C)C[C@@H]2OC	> 50 µg/mL	0.0459 µg/mL (≈ 0.059 µM)	4.26 µg/mL (≈ 5.48 µM)	8.85 µg/mL (≈ 11.4 µM)	–
CCC[C@@H]1/C=C(\C)C[C@H](C)C[C@H](OC)[C@H]2O[C@@](O)(CC(=O)N3CCCC[C@H]3C(=O)O[C@H](/C(C)=C/[C@@H]3CC[C@@H](O)[C@H](OC)C3)[C@H](C)[C@@H](O)CC1=O)[C@H](C)C[C@@H]2OC	14.1 µg/mL (≈ 17.8 µM)	0.0255 µg/mL (≈ 0.0323 µM)	0.817 µg/mL (≈ 1.03 µM)	0.151 µg/mL (≈ 0.191 µM)	–
CC[C@@H]1/C=C(\C)C[C@H](C)C[C@H](OC)[C@H]2O[C@@](O)(C(=O)C(=O)N3CCCC[C@H]3C(=O)O[C@H](/C(C)=C/[C@@H]3CC[C@@H](O)[C@H](OC)C3)[C@H](C)[C@@H](O)CC1=O)[C@H](C)C[C@@H]2OC [ASCOMYCIN]	–	–	–	–	fractional inhibitory concentration index (FICI) (Cryptococcus neoformans [5]): 0.5
C=CC[C@@H]1/C=C(\C)C[C@H](C)C[C@H](OC)[C@H]2O[C@@](O)(C(=O)C(=O)N3CCCC[C@H]3C(=O)O[C@H](/C(C)=C/[C@@H]3CC[C@@H](O)[C@H](O)C3)[C@H](C)[C@@H](O)CC1=O)[C@H](C)C[C@@H]2OC	–	–	–	–	IC50 (Aspergillus fumigatus [8]): 0.165 µg/mL (≈ 0.209 µM); IC50 [9]: 0.246 ng/mL (≈ 0.000311 µM); IC50 (Cryptococcus neoformans [10]): 0.005 µg/mL (≈ 0.00633 µM); IC50 (Candida albicans [11]): 0.106 µg/mL (≈ 0.134 µM)
CCC[C@@H]1/C=C(\C)C[C@H](C)C[C@H](OC)[C@H]2O[C@@](O)(C(=O)C(=O)N3CCCC[C@H]3C(=O)O[C@H](/C(C)=C/[C@@H]3CC[C@@H](O)[C@H](O)C3)[C@H](C)[C@@H](O)CC1=O)[C@H](C)C[C@@H]2OC	0.415 µg/mL (≈ 0.524 µM)	0.00172 µg/mL (≈ 0.00218 µM)	0.059 µg/mL (≈ 0.0745 µM)	0.033 µg/mL (≈ 0.0417 µM)	–
C=CC[C@@H]1/C=C(\C)C[C@H](C)C[C@H](OC)[C@H]2O[C@@](O)(CC(=O)N3CCC[C@H]3C(=O)O[C@H](/C(C)=C/[C@@H]3CC[C@@H](O)[C@H](O)C3)[C@H](C)[C@@H](O)CC1=O)[C@H](C)C[C@@H]2OC	> 50 µg/mL	0.886 µg/mL (≈ 1.16 µM)	3440 µg/mL (≈ 4520 µM)	221 µg/mL (≈ 290 µM)	–
C=CC[C@@H]1/C=C(\C)C[C@H](C)C[C@H](OC)[C@H]2O[C@@](O)(CC(=O)N3CCCC[C@H]3C(=O)O[C@H](/C(C)=C/[C@@H]3CC[C@@H](O)[C@H](OC)C3)[C@H](C)[C@@H](O)CC1=O)[C@H](C)C[C@@H]2OC	–	–	–	–	IC50 (Aspergillus fumigatus [8]): 24.2 µg/mL (≈ 30.6 µM); IC50 [9]: 0.513 ng/mL (≈ 0.000649 µM); IC50 (Cryptococcus neoformans [10]): 0.036 µg/mL (≈ 0.0456 µM); IC50 (Candida albicans [11]): 0.963 µg/mL (≈ 1.22 µM)
CO[C@H]1C[C@@H](C)C/C(C)=C/[C@@H](C)C(=O)C[C@H](O)[C@@H](C)[C@@H](/C(C)=C/[C@@H]2CC[C@@H](O)[C@H](OC)C2)OC(=O)[C@@H]2CCCCN2C(=O)C[C@]2(O)O[C@H]1[C@@H](OC)C[C@H]2C	230 µg/mL (≈ 302 µM)	1.98 µg/mL (≈ 2.6 µM)	6.07 µg/mL (≈ 7.95 µM)	2.47 µg/mL (≈ 3.23 µM)	Activity (Cryptococcus neoformans [2]): inactive; IC50 (Cryptococcus neoformans [3]): 0.125 µg/mL; fractional inhibitory concentration index (FICI) (Cryptococcus neoformans [5]): 0.5
CC[C@@H]1/C=C(\C)C[C@H](C)C[C@H](OC)[C@H]2O[C@@](O)(C(=O)C(=O)N3CCCC[C@H]3C(=O)O[C@H](/C(C)=C/[C@@H]3CC[C@@H](O)[C@H](O)C3)[C@H](C)[C@@H](O)CC1=O)[C@H](C)C[C@@H]2OC	12.2 µg/mL (≈ 15.7 µM)	0.00327 µg/mL (≈ 0.00421 µM)	0.079 µg/mL (≈ 0.102 µM)	0.027 µg/mL (≈ 0.0347 µM)	–
C=CC[C@@H]1/C=C(\C)C[C@H](C)C[C@H](OC)[C@H]2O[C@@](O)(CC(=O)N3CCCC[C@H]3C(=O)O[C@H](/C(C)=C/[C@@H]3CC[C@@H](O)[C@H](O)C3)[C@H](C)[C@@H](O)CC1=O)[C@H](C)C[C@@H]2OC	–	–	–	–	IC50 (Aspergillus fumigatus [8]): 29.8 µg/mL (≈ 38.4 µM); IC50 [9]: 15.1 ng/mL (≈ 0.0194 µM); IC50 (Cryptococcus neoformans [10]): 0.154 µg/mL (≈ 0.198 µM); IC50 (Candida albicans [11]): 2.8 µg/mL (≈ 3.6 µM)
CC[C@@H]1/C=C(\C)C[C@H](C)C[C@H](OC)[C@H]2O[C@@](O)(CC(=O)N3CCCC[C@H]3C(=O)O[C@H](/C(C)=C/[C@@H]3CC[C@@H](O)[C@H](OC)C3)[C@H](C)[C@@H](O)CC1=O)[C@H](C)C[C@@H]2OC	7.82 µg/mL (≈ 10.1 µM)	0.025 µg/mL (≈ 0.0321 µM)	0.662 µg/mL (≈ 0.851 µM)	0.355 µg/mL (≈ 0.456 µM)	IC50 (Cryptococcus neoformans [13]): 0.031 µg/mL; Activity (Cryptococcus neoformans [2]): inactive; fractional inhibitory concentration index (FICI) (Cryptococcus neoformans [5]): 0.19
